Assay results published in paper PMC3575752 (Journal of nuclear medicine : official publication, Society …, 2009).

What was measured:
[1] = tested on: LNCaP PSMA+ tumor xenografts; test: microPET/CT imaging of LNCaP; assay type: in vivo, male NCr nude mice; conditions: 1 mg nonradioactive (2) 1 h before tracer, 120 min after injection
How it was run: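 LNCaP-xenograft male nude mice (tumours 5–10 mm) under isoflurane were pretreated with 1 mg unlabelled analogue in 200 μL Tris buffer. One hour later they received tail-vein 18F tracer (3,700–7,400 kBq). MicroPET/CT, 10-min acquisitions at 0, 1 and 2 h, list mode, 2D OSEM reconstruction.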

[2] = tested on: PC-3 PSMA− tumor xenografts; test: Ex vivo biodistribution in mice bearing PC-3; design: species or system male NCr nude mice
How it was run: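 Male NCr nude mice with subcutaneous right-shoulder PC-3 xenografts (cells in serum-free medium; tumours 5–10 mm, 1–2 wk). 18F tracer, 3,700–7,400 kBq, by tail vein under isoflurane. Euthanised after 2 h imaging. Cardiac blood, major organs (including kidney) and tumour weighed and γ-counted. %ID/g from known-activity standards. n = 3; one-tailed t test, unequal variance.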

[3] = tested on: PC-3 PSMA− tumor xenografts; test: microPET/CT imaging of PC-3; assay type: in vivo, male NCr nude mice; conditions: PC-3 PSMA− xenograft, 2 h post-injection
How it was run: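 PC-3-xenograft male NCr nude mice (tumours 5–10 mm, 1–2 wk after subcutaneous inoculation) anaesthetised with isoflurane. Tail-vein 18F tracer, 3,700–7,400 kBq (100–200 μCi). MicroPET/CT, 10-min scans at 0, 1 and 2 h. List-mode data, 2D OSEM reconstruction.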

purified PSMA = purified PSMA (Homo sapiens, UniProt Q04609); test: HPLC-based PSMA inhibition IC50 assay; assay type: biochemical; conditions: read-out: IC50, PSMA inhibition; PABGgG 1 μM, 15 min, 37°C, Tris pH 7.4
How it was run: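 Purified PSMA diluted in 50 mM Tris pH 7.4 with 1% Triton X-100 to give 15–20% uninhibited conversion. […] Shaken 15 min at 37°C, then quenched with 2% TFA in methanol and buffered with 0.1 M K2HPO4. After centrifugation, supernatant product measured by HPLC; IC50 calculated.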

purified PSMA, sequence (Q04609 whole entry): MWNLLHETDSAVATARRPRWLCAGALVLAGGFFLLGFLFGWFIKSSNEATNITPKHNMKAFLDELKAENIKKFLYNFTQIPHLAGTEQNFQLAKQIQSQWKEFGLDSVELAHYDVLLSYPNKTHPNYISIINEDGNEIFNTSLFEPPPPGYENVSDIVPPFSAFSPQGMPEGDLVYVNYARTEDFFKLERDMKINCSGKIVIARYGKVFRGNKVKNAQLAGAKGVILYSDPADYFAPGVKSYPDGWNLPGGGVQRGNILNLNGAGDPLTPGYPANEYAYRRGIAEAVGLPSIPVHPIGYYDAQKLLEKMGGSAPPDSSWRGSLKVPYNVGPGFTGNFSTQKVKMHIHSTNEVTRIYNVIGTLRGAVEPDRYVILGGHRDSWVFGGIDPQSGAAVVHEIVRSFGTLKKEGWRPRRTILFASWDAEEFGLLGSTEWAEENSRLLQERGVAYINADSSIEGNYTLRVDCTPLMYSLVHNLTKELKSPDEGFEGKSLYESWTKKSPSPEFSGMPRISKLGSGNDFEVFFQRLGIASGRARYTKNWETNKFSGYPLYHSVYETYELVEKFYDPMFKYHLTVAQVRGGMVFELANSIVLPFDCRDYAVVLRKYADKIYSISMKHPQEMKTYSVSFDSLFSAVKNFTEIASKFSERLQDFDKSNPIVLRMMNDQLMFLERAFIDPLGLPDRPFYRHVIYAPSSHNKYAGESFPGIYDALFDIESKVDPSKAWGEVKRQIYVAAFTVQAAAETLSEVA

Structure (SMILES)	PET tumor uptake after blocking [1]	tumor uptake in PSMA− control ([2]; PC-3 tumor, 2 h post-injection) [%ID/g]	kidney uptake ([2]; PSMA− (PC-3) model, 2 h) [%ID/g]	PET tumor signal [3]	IC50 (purified PSMA) [nM]
O=C(O)CC[C@H](NP(=O)(O)OC[C@H](NC(=O)CC[C@H](NC(=O)c1ccc([18F])cc1)C(=O)O)C(=O)O)C(=O)O [compound 3, ^18F-S-2-((2-(S-4-(4-Fluorobenzamido)-4-Carboxybutanamido)-S-2-Carboxyethoxy) Hydroxyphosphoryl-Amino)-Pentanedioic Acid]	substantial decrease in tumor uptake	0.32 ± 0.14	2.83 ± 0.9	no detectable tumor signal	–
O=C(O)CC[C@H](NP(=O)(O)OC[C@H](NC(=O)CC[C@H](NC(=O)c1ccc(F)cc1)C(=O)O)C(=O)O)C(=O)O [compound 2, S-2-((2-(S-4-(4-Fluorobenzamido)-4-Carboxybutanamido)-S-2-Carboxyethoxy) Hydroxyphosphorylamino)-Pentanedioic Acid]	–	–	–	–	0.68
